Reference: PMC4301737 (Journal of molecular biology, 2009)
Where two headings read alike, the source gives them in different places.

How the values were obtained:
BpeGReg [1] = test: Ligand binding kinetics and affinity of BpeGReg; set-up: species or system Bordetella pertussis; conditions: 25°C, 100 mM NaPi, pH 7.5
Summary of the method: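 His-tagged protein purified by Co2+-affinity, used at 2–5 µM. O2 kon by flash photolysis at 436 or 414 nm with 64–1024 µM O2. O2 koff by stopped-flow at 436 nm, oxy protein mixed with 1 mM dithionite. CO kon by photolysis at 419 nm with 30–480 µM CO. CO koff: 3.5 µM CO-bound protein (20 µM CO) displaced by 500 µM NO at 423 nm. NO kon by photolysis at 435 nm with 15–60 µM NO. Rates taken from linear kobs-versus-ligand plots over ≥4 concentrations.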

HemAT-Bs = conditions: ref Zhang et al.[22], cited from earlier work
[2] = biological target: sperm-whale myoglobin (SWMb); conditions: ref Springer et al.[23], cited from earlier work
BpeGReg [3] = test: Enzymatic diguanylate cyclase assay; format: biochemical, Bordetella pertussis

[C-]#[O+] [CO, carbon-monoxide]
CO koff (BpeGReg [1]): 0.056 s⁻¹ | Kd (HemAT-Bs; read-out: CO Kd): 200 nM | CO koff (HemAT-Bs): 0.067 s⁻¹ | Kd ([2]; read-out: CO Kd): 37 nM | CO koff [2]: 0.019 s⁻¹

O=O [O2, oxygen]
O2 koff (BpeGReg [1]): 4.5 s⁻¹ | Kd (BpeGReg [1]; read-out: O2 Kd): 640 nM | drop in activity in the absence of O2 (BpeGReg [3]; 5 µM BpeGReg in air (Fe(II)O2) vs anaerobic (Fe(II)), 500 µM GTP, PDE-coupled): 13 fold | rate of O2-bound BpeGReg relative to unliganded ferrous form (BpeGReg [3]; PDE-coupled assay): 10 times | initial rate of c-di-GMP production by O2-bound BpeGReg (BpeGReg [3]; PDE-coupled assay, 500 µM GTP): 2.5 min⁻¹ | c-di-GMP production by liganded state of BpeGReg (BpeGReg [3]; compared to the unliganded, CO- and NO-bound forms, HPLC-MS and TLC): highest amount of c-di-GMP per mole of protein | Kd ([2]; read-out: O2 Kd): 880 nM | O2 koff [2]: 15 s⁻¹

Nc1nc2c(ncn2[C@@H]2O[C@@H]3COP(=O)(O)O[C@H]4[C@@H](O)[C@H](n5cnc6c(=O)[nH]c(N)nc65)O[C@@H]4COP(=O)(O)O[C@H]3[C@H]2O)c(=O)[nH]1 [c-di-GMP, bis-(3’–5’)-cyclic diguanosine monophosphate]
effect on BpeGReg-catalyzed reaction (BpeGReg [3]; 20 µM c-di-GMP added at start, 1 µM oxy-BpeGReg, 500 µM GTP): strongly inhibited
